In ChEMBL document CHEMBL1123507, “Antipicornavirus activity of substituted phenoxybenzenes and phenoxypyridines” (J Med Chem, 1986):
Converted amounts (≈) assume the structure as drawn.

What was measured:
[1] = system: Enterovirus; assay: Lowest concentration to reduce viral effect by 50% or more against Rhinovirus (RV)-2; type: functional
Procedure, shortened: (§1)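 HeLa monolayers were seeded at (1.0-1.3) × 10^5 cells/well, grown 24 h at 36 °C in 5% CO2 to 60–75% cover, then refed with maintenance medium (1-2% heat-inactivated FCS) containing two-fold serial compound dilutions made from a 200 μg/mL stock in Me2SO/medium, with final Me2SO ≤0.1%. Cells were challenged with 10-100 TCID50 virus, and CPE was read microscopically at 48 and 72 h. MIC50 was the lowest concentration giving ≥50% CPE reduction versus virus control. Cytotoxicity was the lowest concentration causing cell death, a growth change or a morphology change in uninfected cultures.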

[2] = system: Enterovirus; assay: Ratio of the MIC50 of 6-(4-Nitro-phenoxy)-nicotinonitrile compared to compound obtained in the same test for Rhinovirus (RV)-2; type: functional
Procedure, shortened: (§2)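 Relative activity was calculated as the MIC50 of the positive control 5-cyano-2-(4-nitrophenoxy)pyridine divided by the MIC50 of the test compound. Both were measured in parallel in the same HeLa CPE test (48/72 h microscopic reading) against RV-1A, RV-2 or coxsackievirus A21.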

[3] = system: Enterovirus; assay: Ratio of the MIC50 of 6-(4-Nitro-phenoxy)-nicotinonitrile compared to compound obtained in the same test for Rhinovirus (RV)-1A; type: functional; procedure, shortened: as §2
[4] = system: Coxsackievirus; assay: Ratio of the MIC50 of 6-(4-Nitro-phenoxy)-nicotinonitrile compared to compound obtained in the same test for coxsackie A21; type: functional; procedure, shortened: as §2
[5] = system: Coxsackievirus; assay: Lowest concentration to reduce viral effect by 50% or more against coxsackie virus A21; type: functional; procedure, shortened: as §1
[6] = system: HeLa; assay: Cytotoxicity concentration in HeLa cells; type: cell-based; conditions: human; procedure, shortened: as §1
[7] = system: Enterovirus; assay: Lowest concentration to reduce viral effect by 50% or more against Rhinovirus (RV)-1A; type: functional; procedure, shortened: as §1

Compound | MIC50 [1] [µM] | Relative activity [2] | Relative activity [3] | Relative activity [4] | MIC50 [5] [µM] | Toxicity [6] [µM] | MIC50 [7] [µM]
N#Cc1ccnc(Oc2ccc(Cl)c(Cl)c2)c1 | 12 (≈ 3.18 µg/mL) | 2.2 | 1.1 | 1.1 | 12 (≈ 3.18 µg/mL) | > 189 | 24 (≈ 6.36 µg/mL)
N#Cc1ccc(Oc2ccc(Cl)c(Cl)c2)cc1 | 9.5 (≈ 2.51 µg/mL) | 2.7 | 2.7 | 11.3 | 2.3 (≈ 0.607 µg/mL) | 24 | 9.5 (≈ 2.51 µg/mL)
N#Cc1cc([N+](=O)[O-])ccc1Oc1ccccc1Cl | 4.5 (≈ 1.24 µg/mL) | 4.6 | 4.6 | 2.38 | 5.7 (≈ 1.57 µg/mL) | 45 | 4.5 (≈ 1.24 µg/mL)
N#Cc1ccc(Oc2ccc(Cl)cc2)nc1 | 54 (≈ 12.5 µg/mL) | 2 | 1.9 | 0.48 | 54 (≈ 12.5 µg/mL) | > 433 | 54 (≈ 12.5 µg/mL)
CS(=O)(=O)c1ccc(Oc2ccc([N+](=O)[O-])cc2)cc1 | 21.3 (≈ 6.25 µg/mL) | 2.4 | 1.2 | 6.1 | 0.85 (≈ 0.249 µg/mL) | 171 | 42.7 (≈ 12.5 µg/mL)
CC(=O)c1ccc(Oc2ccc(Cl)c(Cl)c2)cc1 | 2.2 (≈ 0.619 µg/mL) | 11.8 | 11.8 |  |  | 49 | 2.2 (≈ 0.619 µg/mL)
N#Cc1cc([N+](=O)[O-])ccc1Oc1ccc(C(F)(F)F)cc1 | 1 (≈ 0.308 µg/mL) | 13 | 1.3 | 13 | 2 (≈ 0.616 µg/mL) | 162 | 10 (≈ 3.08 µg/mL)
N#Cc1cc([N+](=O)[O-])ccc1Oc1cccc(C(F)(F)F)c1 | 2 (≈ 0.616 µg/mL) | 25.9 | 1.6 | 5.3 | 3.9 (≈ 1.2 µg/mL) | 41 | 8.1 (≈ 2.5 µg/mL)
Cc1ccc(Oc2ccc([N+](=O)[O-])cc2C#N)cc1 | 5.1 (≈ 1.3 µg/mL) | 2 | 4.1 | 2.2 | 2.4 (≈ 0.61 µg/mL) | 39 | 5.1 (≈ 1.3 µg/mL)
N#Cc1cccc(Oc2ccc(Cl)c(Cl)c2)n1 | > 378 |  | 0.28 | 0.91 | 23.5 (≈ 6.23 µg/mL) | 378 | 94 (≈ 24.9 µg/mL)
O=C(O)c1cc([N+](=O)[O-])ccc1Oc1ccc(Cl)c(Cl)c1 | 38.1 (≈ 12.5 µg/mL) | 1.4 | 2.7 | 0.34 | 76.2 (≈ 25 µg/mL) | 305 | 19 (≈ 6.23 µg/mL)
CS(=O)(=O)c1ccc(Oc2ccc(Br)cc2)cc1 | 1 (≈ 0.327 µg/mL) | 19.7 | 9.8 | 2.5 | 7.6 (≈ 2.49 µg/mL) | 38 | 1.9 (≈ 0.622 µg/mL)
N#Cc1ccc(Oc2ccc([N+](=O)[O-])cc2C#N)cc1 | 9.4 (≈ 2.49 µg/mL) | 1.1 | 2.2 | 0.33 | 18.9 (≈ 5.01 µg/mL) | > 38 | 9.4 (≈ 2.49 µg/mL)
N#Cc1cc([N+](=O)[O-])ccc1Oc1ccc(Br)cc1 | 3.8 (≈ 1.21 µg/mL) | 6.8 | 6.8 | 3.3 | 7.8 (≈ 2.49 µg/mL) | > 313 | 3.8 (≈ 1.21 µg/mL)
Cc1ccc(Oc2ccc(S(C)(=O)=O)cc2)cc1 | 25.4 (≈ 6.66 µg/mL) | 1 | 0.51 | 1 | 25.4 (≈ 6.66 µg/mL) | 203 | 50.8 (≈ 13.3 µg/mL)
N#Cc1cc([N+](=O)[O-])ccc1Oc1ccc(Cl)cc1 | 2.8 (≈ 0.769 µg/mL) | 9.3 | 18.5 | 7.2 | 3.6 (≈ 0.989 µg/mL) | > 364 | 1.4 (≈ 0.385 µg/mL)
CS(=O)(=O)c1cccc(Oc2ccc(Cl)c(Cl)c2)n1 | 39 (≈ 12.4 µg/mL) | 0.66 | 2.6 |  | 157 (≈ 50 µg/mL) | 157 | 10 (≈ 3.18 µg/mL)
CSc1ccc(Oc2ccc(Cl)c(Cl)c2)nc1 | 9 (≈ 2.58 µg/mL) | 5.8 | 6.5 | 4.6 | 9 (≈ 2.58 µg/mL) | 87 | 4 (≈ 1.14 µg/mL)
Cc1ccc(Oc2ccc(C#N)cn2)cc1 | 30 (≈ 6.31 µg/mL) | 1.7 | 0.43 | 0.43 | 60 (≈ 12.6 µg/mL) | 476 | 60 (≈ 12.6 µg/mL)
CC(=O)Nc1ccc(Oc2ccc(Cl)c(Cl)c2)c(C#N)c1 | 3.7 (≈ 1.19 µg/mL) | 3.5 | 3.5 | 1.7 | 15.6 (≈ 5.01 µg/mL) | 62 | 3.7 (≈ 1.19 µg/mL)
N#Cc1cc([N+](=O)[O-])ccc1Oc1cc(Cl)cc(Cl)c1 | 8.1 (≈ 2.5 µg/mL) | 1.6 | 1.6 | 0.8 | 16.2 (≈ 5.01 µg/mL) | > 65 | 16.2 (≈ 5.01 µg/mL)
CS(=O)(=O)c1ccc(Oc2ccc(Cl)cc2)cc1 | 4.4 (≈ 1.24 µg/mL) | 5.9 | 11.8 | 11.8 | 2.2 (≈ 0.622 µg/mL) | 44 | 4.4 (≈ 1.24 µg/mL)
Clc1ccc(Oc2ccc(Cl)c(Cl)c2)cc1 | 45.6 (≈ 12.5 µg/mL) |  | 2.3 | 1.4 | 9.1 (≈ 2.49 µg/mL) | 91 | 22.8 (≈ 6.24 µg/mL)
Cc1cc(Oc2ccc(Cl)c(Cl)c2)ccc1S(C)(=O)=O |  | 1.4 | 1.7 |  | > 151 | > 151 | 15.7 (≈ 5.2 µg/mL)
COc1cccc(Oc2ccc([N+](=O)[O-])cc2C#N)c1 | 9.3 (≈ 2.51 µg/mL) | 1.4 | 1.1 | 2.8 | 4.6 (≈ 1.24 µg/mL) | > 185 | 23 (≈ 6.22 µg/mL)
O=S(=O)(c1ccc(Oc2ccc(Cl)c(Cl)c2)cc1)C(F)(F)F | 16.8 (≈ 6.24 µg/mL) | 1.5 | 0.39 |  |  | > 135 | 33.7 (≈ 12.5 µg/mL)
C[S+]([O-])c1ccc(Oc2ccc(Cl)c(Cl)c2)nc1 (centres undefined) | 4 (≈ 1.21 µg/mL) | 3.3 | 6.5 |  | 83 (≈ 25.1 µg/mL) | 83 | 2 (≈ 0.604 µg/mL)
N#Cc1ccc(Oc2ccccc2)nc1 |  |  | 0.4 | 0.81 | 64 (≈ 12.6 µg/mL) | 676 | 64 (≈ 12.6 µg/mL)
